Source: PubChem
Wnt bcat act: activates Wnt/beta-catenin signaling in a reporter cell assay; activator, plate reader; AID 743398; activation, % at 9.35 µM; hit rate 1.2% among 300,000; in the data active means activation above about 30%, passing the limit was not always enough; inconclusive means no clear call, values can overlap the other calls;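 further: 0% = neutral control wells and 100% = positive control wells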
MITF act: MITF TRPM1 promoter activation in melanoma cells; SK-MEL-5 TRPM1-promoter luciferase, 24 h; % of positive control, neutral wells = 0; activation, % at 12.5 µM; hit rate 0.75% among 300,000; AID 588334;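 active means mean activation of at least 80% with every replicate also reaching 80%; inconclusive means mean reaches 80% but some replicate falls short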;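 further: 0% = neutral control wells and 100% = parthenolide positive control wells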
SR-BI DiI inh: inhibitors of mouse SR-BI mediated HDL lipid uptake; Q61009; ldlA[mSR-BI] CHO cells, DiI-HDL uptake fluorescence, 3 h; inhibition, % at 12.5 µM; hit rate 0.96% among 320,000; AID 488896;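 active means mean replicate inhibition of at least 70% and a set share of replicates each scoring 70 or more; inconclusive means meets just one of the two criteria; inactive means fails both criteria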;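 further: 0% = median of neutral control wells and 100% = median of positive control wells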
Target sequence (Q61009 whole entry, looked up): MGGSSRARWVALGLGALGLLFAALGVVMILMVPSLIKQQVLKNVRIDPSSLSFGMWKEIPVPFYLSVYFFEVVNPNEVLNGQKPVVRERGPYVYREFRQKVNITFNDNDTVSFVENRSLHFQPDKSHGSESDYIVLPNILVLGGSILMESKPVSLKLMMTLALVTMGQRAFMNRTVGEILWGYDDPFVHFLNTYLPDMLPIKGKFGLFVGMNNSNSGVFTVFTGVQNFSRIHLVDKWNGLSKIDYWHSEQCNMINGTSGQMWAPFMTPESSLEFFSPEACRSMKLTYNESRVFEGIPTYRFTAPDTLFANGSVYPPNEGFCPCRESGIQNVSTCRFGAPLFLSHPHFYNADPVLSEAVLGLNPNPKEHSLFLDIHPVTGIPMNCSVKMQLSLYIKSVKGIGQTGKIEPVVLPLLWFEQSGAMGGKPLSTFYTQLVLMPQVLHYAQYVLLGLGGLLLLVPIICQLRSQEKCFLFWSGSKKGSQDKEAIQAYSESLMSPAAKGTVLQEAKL
HSF1 activator: increases HSF-1 driven luciferase reporter signal. NIH3T3-HGL HSF-1 luciferase reporter, MG132, 8 h; 100% = twice DMSO control signal. activation, % at 9 µM. hit rate 1.7% among 300,000. AID 504408;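 active means mean replicate activation of at least 50% with a set share of replicates each reaching 50%; inconclusive means only one of those two conditions met; inactive means mean below 50% and too few replicates reaching it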;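 further: 0% = median of the neutral control wells and 100% = twice that signal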
SR-BI uptake up: activators of SR-BI mediated HDL lipid uptake | CHO ldlA[mSR-BI] cells, DiI-HDL uptake fluorescence, 3 h; 100 = double the neutral-control signal | activation, % at 12.5 µM | hit rate 0.096% among 320,000;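 active means mean replicate activation of at least 60% and every replicate at or above 60%; inconclusive means mean or all-replicate condition met, but not both; inactive means mean below 60% and not all replicates reaching 60%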;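 further: 0% = median plate neutral-control signal and 100% = twice that signal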
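Assay system: LDL receptor-deficient CHO ldlA cells overexpressing murine SR-BI / Medium: BSA-supplemented, HEPES-buffered Ham's F12, pH 7.4 / Probe or stimulus: DiI-labelled HDL at 10 µg/mL final / Timing: compound with DiI-HDL co-incubation, 3 h at 37 °C / Technique: bottom-read cell fluorescence after medium removal, ex 550/em 595 nm / Measure: HDL uptake via cellular fluorescence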
* = called active by the depositor; ? = inconclusive; . = no result shown. Sampled rows, rich in hits. Any-hit rate of the full collection: about 3.6%.

SMILES | Wnt bcat act | MITF act | SR-BI DiI inh | HSF1 activator | SR-BI uptake up
COc1ccccc1-c1noc(-c2ccncc2)n1 | 0 | 35 | . | 12 | .
COc1cc(-c2nc(Cc3ccccc3Cl)no2)cc(OC)c1OC | . | 6 | 29 | 11 | -29
COc1ccc(Sc2cccc3c2S(=O)(=O)N(C2CC2)C[C@@H](COCc2ccccc2)O3)cc1OC | -5 | . | . | . | .
COC(=O)c1ccc(CNC(=O)Cn2cnc3c(SC)nc(N)nc32)cc1 | -4 | -11 | -11 | . | 11
Cc1ccc(OC(=O)COc2ccccc2C)c(-n2nc3ccccc3n2)c1 | 18 | 60 | 1 | 41 | -1
COc1ccc(-n2nnc3c(SCC(=O)N4CCCc5ccccc54)ncnc32)cc1 | 50* | -16 | 0 | 57* | 0
Clc1ccccc1-c1nc(-c2ccc(Br)o2)no1 | 24 | . | -37 | 42 | 37
c1ccc(Cc2cc(-c3ccccc3)on2)cc1 | . | . | . | 71* | .
CCN1C(=O)CSc2ccc(C(=O)NCc3ccc(OC)cc3)cc21 | . | -16 | -29 | 52* | 29
COc1ccccc1C1=NOC(COc2ccc3c(C)cc(=O)oc3c2)C1 (configuration not stated) | -2 | . | 6 | -23 | -6
Cc1[nH]c2ccc(C(=O)NC3CCC(C)CC3)cc2c1C (configuration not stated) | 28 | 85* | 31 | 19 | -31
CCCSc1cc(NCCOC(=O)CCC)c([N+](=O)[O-])c2nonc12 | . | 1 | -7 | -1 | 7
Fc1ccccc1N1CCN(c2cnc3ccccc3n2)CC1 | . | 54 | 33 | 62* | -33
Cc1ccc(-c2nnc(-c3ccccc3)o2)cc1Br | 35* | 34 | -47 | 17 | 47
O=C(/C=C/c1c(Cl)cccc1Cl)Nc1ccncc1 | 10 | 88* | 28 | ? | -28
OCC1(CCCc2ccccc2)CCN(C2CCSCC2)CC1 | -2 | 2 | -13 | 74* | 13
c1ccc(-c2nccc3ccccc23)cc1 | 2 | -14 | -9 | 12 | 9
COc1ccccc1NS(=O)(=O)c1cc(NC(=O)c2[nH]c(C)c(C(C)=O)c2C)ccc1N1CCOCC1 | -1 | -21 | 22 | 25 | -22
Cc1ccc(-c2noc(-c3ccccc3F)n2)cc1 | 57* | 12 | -31 | 43 | 31
CC(C)(C)S(=O)N1C[C@@H]2CC(=O)C(c3ccccc3)=C2[C@H]1CCO (some centres not stated) | -1 | . | . | . | .
COc1ccc(/C=N/NC(=O)c2ccncc2)c(C(=O)O)c1OC | -1 | 4 | . | -4 | .
COc1cccc(Nc2nc(C(N)c3ccccc3)cs2)n1 (configuration not stated) | 5 | . | . | . | .
O=C(NC(=S)NNC(=O)c1ccccc1O)c1ccco1 | -3 | -6 | 110* | 1 | -110
O=C(N/N=C/c1ccccc1)c1cccc2ccccc12 | -1 | -1 | -4 | 19 | 4
C=CCOc1c(Br)cc(/C=N/Nc2ccc(C(=O)O)cc2)cc1OCC | 10 | 105* | 7 | -53 | -7
SMILES | Wnt bcat act | MITF act | SR-BI DiI inh | HSF1 activator | SR-BI uptake up
CCOC(=O)c1c(C)n(CCOc2ccccc2)c2ccc(O)cc12 | 3 | -7 | 41 | 69* | -41
COc1ccc(-c2n[nH]nc2C2=CC(=O)CC(C)(C)C2)cc1 | -5 | . | . | . | .
CCN1C(=O)/C(=C/C=C2/Sc3ccccc3N2CCO)SC1=S | 32* | -13 | 34 | 2 | -34
O=C(c1ccc(-c2ccccc2Cl)o1)N1CCCCCCC1 | 40* | ? | -3 | . | 3
Cc1cc(NC(=O)c2ccccc2)ncc1NC(=O)c1ccco1 | 38* | 32 | 15 | 21 | -15
COc1ccc(O)c(/C=N/NC(=O)c2ccc(N3CCCC3=O)cc2)c1 | -2 | -6 | . | 21 | .
C#CCNc1cccc2c1S(=O)(=O)N[C@H](C)CO2 | -1 | . | . | . | .
Cc1ccc2cc(CCNC(=O)c3ccco3)c(=O)[nH]c2c1 | . | 103* | -21 | 27 | 21
CCCCC12CN3CCN(CC(C3)/C1=N\NC(=O)c1ccccc1N)C2 | 35* | 4 | -14 | 38 | 14
CCN(CCNC(=O)CS(=O)(=O)Cc1nc(-c2cccc(OC)c2)oc1C)c1ccccc1 | . | . | 36 | 78* | -36
Cn1c(CN2CCN(c3ccc(Cl)cc3)CC2)nc2ccccc21 | -5 | -12 | -8 | 64* | 8
COCCCN1C(=O)C(CC(=O)NCC2CCCCC2)CC(C(=O)N(C)C)=C1C (configuration not stated) | -1 | . | . | . | .
Cn1c(=O)c2c(ncn2CC(=O)N/N=C/C=C/c2ccccc2)n(C)c1=O | . | 7 | -15 | -6 | 15
CSc1ncccc1C(=O)Nc1nc2c(C)cccc2s1 | . | 28 | 73* | 25 | -73
CC(C)c1nnc(NC(=O)c2ccc3ccccc3c2)s1 | 29 | 54 | 27 | 48 | -27
COc1cc2c(cc1NC(=O)c1cccc(F)c1)CCCC2 | . | -4 | 76* | 11 | -76
N/C(=N\OC(=O)COc1ccc(Br)cc1)c1cccnc1 | 5 | 24 | 11 | 57* | -11
Cc1cc2nc(-c3cccc(Br)c3)c(CC3CCCCC3)n2c(C)c1Br | -4 | . | . | . | .
Clc1ccc2c(N/N=C/c3ccccc3Br)ccnc2c1 | 2 | -84 | 24 | 66* | -24
COc1cccc(C2=NOC(C(=O)N3CCN(c4ccccc4)CC3)C2)c1OC (configuration not stated) | 1 | . | 53 | -2 | -53
Cc1ccc(O)c(-c2cc(-c3ccccc3C)[nH]n2)c1 | 19 | -14 | 21 | 162* | -21
CCOc1cc(C=C(C#N)C#N)ccc1Oc1ccc([N+](=O)[O-])cn1 | -2 | -22 | 12 | -1 | -12
CCOc1ccc(C(=O)Nc2ccc3[nH]ncc3c2)cc1 | 55* | 55 | 15 | 30 | -15
COc1ccc(O)c(/C=N/NC(=O)c2cccc(N3CCCC3=O)c2)c1 | 1 | -27 | 89* | -9 | -89
